G6PDH counter: L. mesenteroides G6PDH inhibition counter-screen | Purified L. mesenteroides G6PDH, diaphorase/resazurin coupled fluorescence, 45 min | inhibition, % at 5 µM | 200,000 tested, 0.12% active | AID 1020; in the data active means inhibition above about 50%
Diaphorase inh: diaphorase inhibition or chemical oxidation counter-screen | 190,000 tested, 0.69% active | AID 1217 | inhibition, % at 20 µM | diaphorase resazurin-to-resorufin fluorescence, NADH, 16 min; bacterial (C. kluyveri) enzyme, not human;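 active means primary screen inhibition at 20 µM above a set limit, cut at about 50% in these data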;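 further: plate controls were DMSO with full reaction for no effect and wells lacking NADH for full effect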
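System: Diaphorase enzyme from Clostridium kluyveri | Amount: Enzyme working solution with 0.14 U/mL diaphorase | Benchmarks: No-NADH positive control and DMSO neutral control | Signal: Fluorescence of resorufin formed from resazurin, Ex 544/Em 590 nm | Schedule: 16-min room-temperature incubation before reading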
PfG6PD inh: PfG6PD (Plasmodium falciparum) enzyme inhibition. 350,000 tested, 0.78% active. AID 504690. inhibition, % at 20 µM. PfGluPho enzyme, NADPH resazurin-diaphorase fluorescence;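 active means inhibition reaching at least a set limit at 20 µM in the primary screen, cut at about 59% in these data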;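 further: 0% = DMSO wells with substrate and 100% = DMSO wells lacking glucose-6-phosphate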
Diaphorase act: diaphorase activation or chemical reduction counter-screen; Diaphorase/resazurin coupled assay, resorufin fluorescence, 16 min; hits give high values; 1 = vehicle wells, 0 = NADH-free wells; activation factor at 20 µM; 190,000 tested, 0.005% active; AID 1229;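 active means diaphorase activity raised at least twofold by the compound at 20 µM; inactive means activation factor below 2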
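Material: Purified diaphorase enzyme from Clostridium kluyveri | Buffer or medium: 50 mM HEPES pH 7.4 with 4.542 mM MgCl2, 0.005% Tween 20 | Times: 16 min enzyme reaction, ambient temperature | Signal: Red resorufin fluorescence at 544/590 nm excitation/emission | Measure: Increased resorufin signal from activators or reducing compounds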
HKDC1 inhibitor: inhibitors of human hexokinase HKDC1; AID 493160; inhibition, % at 20 µM; recombinant HKDC1, G6PDH/diaphorase resazurin coupled fluorescence; Q2TB90; 340,000 tested, 0.16% active;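 active means inhibition above about 35% when tested at 20 µM, limit read from the data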;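 further: plate controls were DMSO wells with enzyme for no effect and DMSO wells lacking enzyme for full effect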
Target sequence (Q2TB90 whole entry, looked up): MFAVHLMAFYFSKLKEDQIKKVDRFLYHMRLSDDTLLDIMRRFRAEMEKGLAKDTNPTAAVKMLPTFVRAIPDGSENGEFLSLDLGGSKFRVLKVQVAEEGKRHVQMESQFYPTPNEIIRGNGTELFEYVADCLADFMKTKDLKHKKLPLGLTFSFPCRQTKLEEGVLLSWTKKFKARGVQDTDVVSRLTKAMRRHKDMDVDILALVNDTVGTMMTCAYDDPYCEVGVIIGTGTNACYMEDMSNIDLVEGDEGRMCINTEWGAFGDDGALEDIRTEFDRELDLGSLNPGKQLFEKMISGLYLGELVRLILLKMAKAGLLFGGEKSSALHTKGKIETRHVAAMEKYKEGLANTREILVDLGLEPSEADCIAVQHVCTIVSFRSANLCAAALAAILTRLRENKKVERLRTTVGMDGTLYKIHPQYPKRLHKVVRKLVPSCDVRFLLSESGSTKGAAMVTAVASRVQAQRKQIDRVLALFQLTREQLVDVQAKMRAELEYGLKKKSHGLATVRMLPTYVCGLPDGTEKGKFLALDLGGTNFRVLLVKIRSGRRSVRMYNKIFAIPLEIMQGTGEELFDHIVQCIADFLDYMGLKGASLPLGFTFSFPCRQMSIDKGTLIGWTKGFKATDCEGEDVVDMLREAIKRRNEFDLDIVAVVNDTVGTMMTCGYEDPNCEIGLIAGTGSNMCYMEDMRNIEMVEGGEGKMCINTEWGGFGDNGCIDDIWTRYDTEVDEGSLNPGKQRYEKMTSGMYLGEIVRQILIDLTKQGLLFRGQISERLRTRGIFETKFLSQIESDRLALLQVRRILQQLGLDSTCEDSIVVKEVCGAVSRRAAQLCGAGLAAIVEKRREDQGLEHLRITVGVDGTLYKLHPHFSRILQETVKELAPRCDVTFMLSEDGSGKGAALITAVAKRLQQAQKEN
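Material: recombinant HKDC1 hexokinase; Amount: HKDC1 at 5 µg/mL; Medium: Tris pH 8.0 buffer with MgCl2, Tween-20, BSA, BME; Schedule: 90 min reaction incubation at room temperature, dark; Technique: coupled resazurin fluorescence, excitation 525 nm, emission 613 nm.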
PfG6PD confirm: confirmation of Plasmodium falciparum G6PD inhibitors; AID 504753; inhibition, % at 20 µM; 2,400 tested, 34% active; recombinant PfGluPho, NADPH-diaphorase-resazurin fluorescence; shares compounds with PfG6PD inh;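 active means inhibition of at least 50% at 20 µM in any single replicate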;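 further: 0% = DMSO with substrate and 100% = DMSO lacking glucose-6-phosphate substrate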
Diaph ctr 10uM: counter-screen for P. falciparum G6PD inhibitors: diaphorase inhibitors, oxidizers; shares compounds with PfG6PD inh; diaphorase-coupled resazurin reduction, fluorescence, NADPH 10 uM; inhibition, % at 20 µM; 820 tested, 39% active; AID 504862;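 active means average inhibition reaching 50% or more with the compound at 20 µM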;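 further: resorufin red fluorescence formed as diaphorase reduces resazurin using NADPH; 0% = DMSO with enzyme and 100% = DMSO without enzyme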
Diaphorase 30uM: inhibits diaphorase or oxidizes, flagging false PfG6PD hits; shares compounds with PfG6PD inh; Diaphorase/resazurin coupled assay, resorufin fluorescence, 30 uM NADPH; inhibition, % at 20 µM; 820 tested, 29% active;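 active means inhibition averaging 50% or more, tested at 20 µM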;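 further: 0% = DMSO with enzyme and 100% = DMSO wells lacking diaphorase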
An asterisk follows results filed as active; x = no result shown. This is a sample that favours compounds with a hit; in the whole collection about 1.2% have one here.

SMILES	G6PDH counter	Diaphorase inh	PfG6PD inh	Diaphorase act	HKDC1 inhibitor	PfG6PD confirm	others
O=C(CCCSCCCC(=O)NN=Cc1ccccc1)NN=Cc1ccccc1	x	x	59*	x	0	19
O=C(NNc1ccc([N+](=O)[O-])cc1)Nc1ccccc1	x	x	74*	x	-2	0
N#Cc1c(N)nc2c3c(sc(=N)c2c1N)NC(=O)CC3c1ccccc1 (configuration not stated)	-16	26	34	0.7	8	x
CC(=O)c1cccc(OCC(=O)c2cc(C)n(-c3cc(C)on3)c2C)c1	5	9	117*	0.9	3	62*	Diaph ctr 10uM=62*;Diaphorase 30uM=55*
Clc1ccc(/C=N/NC2=Nc3cccc4cccc2c34)cc1	-23	6	31	0.9	-6	x
COc1cccc(Nc2cc(C)c3ccccc3n2)c1	x	x	61*	x	-2	-10
Cc1cc(C(=O)Cn2nnc3ccccc3c2=O)c(C)n1-c1ccccc1F	0	19	65*	0.8	8	19
CC(C)c1ccc(CCNC(=O)CSC(=S)N2CCCC2)cc1	x	x	13	x	0	x
CCCCNc1c(-c2cccc(-c3cc(C(C)=O)cs3)c2)nc2ccc(C)cn12	x	x	67*	x	0	13
CCn1c(N)c(C(=O)NCc2cccnc2)sc1=S	3	10	13	0.9	2	x
COc1ccc(NC2CC(=O)N(C(C)C)C2=O)cc1 (configuration not stated)	-10	6	17	0.9	-2	x
CC(=O)c1ccc(N2CCN(c3ccc(C(N)=O)cc3[N+](=O)[O-])CC2)cc1	3	3	8	1	-11	x
Cc1c2ccncc2cc2c1[nH]c1ccccc12	x	x	72*	x	3	18
COc1cc(CN2CCN(CCCc3ccccc3)C(CCO)C2)cc(OC)c1O (configuration not stated)	x	x	61*	x	22	57*	Diaph ctr 10uM=7;Diaphorase 30uM=1
CCN(CC)C(=O)CSc1nc2c(sc(=S)n2-c2ccccc2)c(=O)n1-c1ccc(OC)cc1OC	x	x	79*	x	-2	39
CCCCNC1=CC(=O)C(NCCCC)=CC1=O	x	x	62*	x	27	-3
Cc1ccc(NC(=O)COC(=O)Cc2c[nH]c3ccccc23)cc1	x	x	16	x	x	x
O=C1NC(C(=O)O)=CC(c2ccc([N+](=O)[O-])cc2)N1 (configuration not stated)	x	x	65*	x	-10	18
NC(=O)C1CCN(c2nc(-c3ccc(Br)cc3)cs2)CC1	0	-6	3	1.1	11	x
COc1ccccc1C=NN=C(NN=Cc1ccccc1OC)NN=Cc1ccccc1OC	x	x	77*	x	-21	29
COc1cc(N)c(Cl)cc1C(=O)OCC(=O)N1CCCC1	x	x	11	x	-6	x
CCn1c(N)c(C(=O)NCC2CCCO2)sc1=S (configuration not stated)	3	-7	61*	1.1	-18	40
COCCCOc1cc(NCc2ccccc2)c2ncn(C(C)C)c2c1	x	x	48	x	4	x
C/C(=N\Nc1ccc([N+](=O)[O-])cc1)c1ccc(O)cc1	-1	20	66*	0.8	-8	2
COc1ccc2nc3cc(Cl)ccc3c(Nc3ccc(O)c(CN4CCN(C)CC4)c3)c2c1	x	x	109*	x	7	45*	Diaph ctr 10uM=33;Diaphorase 30uM=40
SMILES	G6PDH counter	Diaphorase inh	PfG6PD inh	Diaphorase act	HKDC1 inhibitor	PfG6PD confirm	others
O=c1c2ccccc2sn1-c1ccc(S(=O)(=O)N2CCCCC2)cc1	x	x	111*	x	-4	83*	Diaph ctr 10uM=5;Diaphorase 30uM=-13
COC(=O)CCC(=O)OC1(C)C(=O)C=C2C=C(C3CC3)N(CCc3c[nH]c4ccccc34)C=C2C1=O (configuration not stated)	x	x	65*	x	24	38
CC(C)CSc1nc2c(c(=O)[nH]c(=O)n2C)n1CC(O)COc1cccc2ccccc12 (configuration not stated)	3	13	64*	0.9	10	29
O=C1c2ccccc2C(=O)N1CCC#C/C=C1\c2ccccc2C(=O)N1c1ccccc1	x	x	4	x	x	x
CC(=O)N1CCN(c2ccc(NC(=S)NC(=O)COc3ccc(C(C)(C)C)cc3)cc2)CC1	14	15	-6	0.9	-9	x
Cc1ccc(/C(C#N)=C\c2ccc(N3CCOCC3)o2)cc1	-10	5	72*	0.9	-4	-2
CC1=C(C(=O)N2CCOCC2)CC(CC(=O)NCc2ccco2)C(=O)N1Cc1ccc(C(C)(C)C)cc1 (configuration not stated)	x	x	-5	x	x	x
CC(=O)N1C[C@H]2CON(C)[C@H]2C[C@H]1c1cccc(-c2cc(Cl)cc(Cl)c2)c1	x	x	7	x	x	x
Cc1nn(-c2ccccn2)c2c1C(=O)C(Br)CC2 (configuration not stated)	33	82*	90*	0.2	11	-1
O=C(NCc1ccccc1)C1CCN(S(=O)(=O)c2ccc(Cl)cc2)CC1	18	18	-5	0.8	-7	x
O=C(Nc1cccc([N+](=O)[O-])c1)c1cc2ccccc2cc1O	x	x	73*	x	0	11
CC(=O)Nc1ccc2nc(-c3ccccn3)[nH]c2c1	15	16	-9	0.8	2	x
CSc1cc(SC)ncn1	x	x	0	x	-3	x
Cc1[nH]c2ccccc2c1CC#N	x	x	-11	x	-2	x
COc1ccc2c(C)cc(Sc3nnnn3-c3ccccc3)nc2c1	-8	14	60*	0.9	2	6

Source: PubChem (Sanford-Burnham Center for Chemical Genomics)
